Published values of several laboratories.
Lines come from different studies, so protocols differ. In brackets after ≈: the same amount, converted by molar mass.
Organism: Mycobacterium tuberculosis variant bovis BCG
Read-out: microbial growth

Clc1cccc(COc2ccccc2CNCc2ccncc2)c1 — MIC (ATCC35734 BCG): > 62.5 µM
C=CC(c1ccc(-c2ccc3c(c2)OCO3)cc1F)n1ccnc1 (stereo not drawn) — MIC50 (BCG): > 30 µM
COc1ccc(C(=O)C=Cc2ccc(OC)c(OC)c2)cc1 — MIC (BCG; 7 days): 50 µg/mL
CCCNc1cnc(C(=O)O)cn1 — IC50 (ATCC35734 BCG; 5 days): 700 µM
COc1ccc(C=CC(=O)c2ccc(C)cc2)cc1OC — MIC (BCG; 7 days): 25 µg/mL
c1ccc(COc2ccc(CNCc3cccnc3)cc2)cc1 — MIC (ATCC35734 BCG): > 62.5 µM
COc1ccc(C=CC(=O)c2ccc([N+](=O)[O-])cc2)cc1OC — MIC (BCG; 7 days): 200 µg/mL
Clc1ccc(COC(Cn2ccnc2)c2ccc(Cl)cc2Cl)cc1 (stereo not drawn) — MIC50 (BCG): 12.7 µM (≈ 4.85 µg/mL)
Fc1ccc(COc2cccc(CNCc3cccnc3)c2)cc1 — MIC (ATCC35734 BCG): > 62.5 µM
COc1ccc(C=CC(=O)c2ccc(Cl)cc2)cc1OC — MIC (BCG; 7 days): 200 µg/mL
C=CC(c1ccc(-c2ccc3[nH]ccc3c2)cc1)n1ccnc1 (stereo not drawn) — MIC50 (BCG): 41 µM (≈ 12.3 µg/mL)
COc1ccc(C=CC(=O)c2cccc([N+](=O)[O-])c2)cc1OC — MIC (BCG; 7 days): 100 µg/mL
Fc1ccc(COc2cccc(CNCc3ccncc3)c2)cc1 — MIC (ATCC35734 BCG): > 62.5 µM
C=CC(c1ccc(-c2ccc3c(c2)OCO3)cc1)n1ccnc1 (stereo not drawn) — MIC50 (BCG): 20 µM (≈ 6.09 µg/mL)
Nc1nccnc1C(=O)O — IC50 (ATCC35734 BCG; 5 days): 800 µM
